In ChEMBL document CHEMBL1773039, “Structure-Activity Study of Dihydrocinnamic Acids and Discovery of the Potent FFA1 (GPR40) Agonist TUG-469” (ACS Med Chem Lett, 2010):
The source made the active and inactive calls. The calls are words filed in the database; no cut-off is given here.

Assays:
[1] = target: T1, Free fatty acid receptor 1 (Homo sapiens, UniProt O14842); experiment: Agonist activity at human FFA1 transfected in 1321N1 cells assessed as calcium mobilization by microplate assay; assay type: functional, cell-based
Summary of the method: (§1)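 Calcium mobilization in hFFA1-expressing cells was measured as full concentration-response curves and reported as pEC50. Efficacy is % of the response to 10 μM of the reference agonist.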

[2] = target: T1, Free fatty acid receptor 1; experiment: Agonist activity at human FFA1 transfected in 1321N1 cells assessed as calcium mobilization by microplate assay relative to 10 uM TUG-20; assay type: functional, cell-based; summary of the method: as §1
Homo sapiens = species on record: Homo sapiens; experiment: Selectivity for human FFA1 over human PPARgamma
[3] = target: T2, Peroxisome proliferator-activated receptor gamma (Homo sapiens) (UniProt P37231); experiment: Transactivation of human PPARgamma ligand binding domain transfected in mouse embryo fibroblasts assessed as renilla luciferase activity at 1 uM after 18 hrs by luminometry relative to 1 uM rosiglitazone
T2 sequence (whole entry): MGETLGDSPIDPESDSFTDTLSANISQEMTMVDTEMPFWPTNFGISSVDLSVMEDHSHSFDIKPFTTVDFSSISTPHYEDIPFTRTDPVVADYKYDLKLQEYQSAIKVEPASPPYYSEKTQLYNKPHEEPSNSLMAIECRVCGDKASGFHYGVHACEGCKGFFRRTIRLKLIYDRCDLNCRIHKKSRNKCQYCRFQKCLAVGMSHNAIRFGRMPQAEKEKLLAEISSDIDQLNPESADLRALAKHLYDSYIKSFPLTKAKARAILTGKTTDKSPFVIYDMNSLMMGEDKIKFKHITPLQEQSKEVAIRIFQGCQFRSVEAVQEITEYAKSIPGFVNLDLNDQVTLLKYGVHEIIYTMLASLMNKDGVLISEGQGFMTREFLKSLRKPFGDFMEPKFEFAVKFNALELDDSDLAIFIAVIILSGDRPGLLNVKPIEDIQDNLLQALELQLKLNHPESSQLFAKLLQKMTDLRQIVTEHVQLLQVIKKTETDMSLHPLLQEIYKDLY

[4] = target: T2, Peroxisome proliferator-activated receptor gamma (Homo sapiens); experiment: Transactivation of human PPARgamma ligand binding domain transfected in mouse embryo fibroblasts at 100 uM after 18 hrs analyzed by photinus and renilla luciferase activity by luminometry relative to 1 uM rosiglitazone
[5] = target: Free fatty acid receptor 3 (Homo sapiens) (UniProt O14843); experiment: Agonist activity at human GPR41 in HEK293 cells
[6] = target: Free fatty acid receptor 2 (Homo sapiens) (UniProt O15552); experiment: Agonist activity at human GPR43 in HEK293 cells
[7] = target: T1, Free fatty acid receptor 1; experiment: Agonist activity at human FFA1 transfected in 1321N1 cells assessed as calcium mobilization by microplate assay in presence of 0.05 % bovine serum albumin; assay type: functional, cell-based
Summary of the method: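 Calcium-response assay at hFFA1, with 0.05% BSA added to the assay because the compound dissolves poorly.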

[8] = target: T1, Free fatty acid receptor 1; experiment: Agonist activity at human FFA1 transfected in 1321N1 cells assessed as calcium mobilization by microplate assay in presence of 0.5 % bovine serum albumin; assay type: functional, cell-based
[9] = target: T1, Free fatty acid receptor 1; experiment: Agonist activity at human FFA1 transfected in 1321N1 cells under serum-free condition after 1 hr by dose response curve/dynamic mass redistribution optical biosensor assay; assay type: functional, cell-based
Summary of the method: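 hFFA1-transfected 1321N1 cells were exposed to a range of agonist concentrations. Label-free dynamic mass redistribution was tracked over time as the resonant wavelength shift (pm), a read-out of receptor activation. pEC50 was taken from concentration-response curves of this signal.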

[10] = target: T1, Free fatty acid receptor 1; experiment: Agonist activity at human FFA1 transfected in 1321N1 cells assessed as calcium mobilization by microplate assay relative to linoleic acid; assay type: functional, cell-based

Sequence of Free fatty acid receptor 2 (Homo sapiens) (O15552 whole entry, looked up): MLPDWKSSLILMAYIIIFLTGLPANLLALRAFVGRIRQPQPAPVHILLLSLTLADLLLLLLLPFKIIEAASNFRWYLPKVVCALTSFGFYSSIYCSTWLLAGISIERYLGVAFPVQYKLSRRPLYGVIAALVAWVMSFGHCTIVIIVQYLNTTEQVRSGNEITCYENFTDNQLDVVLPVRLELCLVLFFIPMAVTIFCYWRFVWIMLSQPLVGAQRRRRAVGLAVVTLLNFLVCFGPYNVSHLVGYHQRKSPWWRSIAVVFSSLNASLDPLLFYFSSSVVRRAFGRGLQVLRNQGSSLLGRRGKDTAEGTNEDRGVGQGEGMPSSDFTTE
T1 sequence (O14842 whole entry): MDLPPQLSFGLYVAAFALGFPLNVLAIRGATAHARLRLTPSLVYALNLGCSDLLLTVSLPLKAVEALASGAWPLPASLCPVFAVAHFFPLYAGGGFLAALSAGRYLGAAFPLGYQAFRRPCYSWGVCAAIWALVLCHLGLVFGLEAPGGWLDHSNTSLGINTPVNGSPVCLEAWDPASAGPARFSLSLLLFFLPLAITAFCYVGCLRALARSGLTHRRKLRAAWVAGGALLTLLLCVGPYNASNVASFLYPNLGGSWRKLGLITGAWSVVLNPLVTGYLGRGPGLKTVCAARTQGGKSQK
Sequence of Free fatty acid receptor 3 (Homo sapiens) (O14843 whole entry, looked up): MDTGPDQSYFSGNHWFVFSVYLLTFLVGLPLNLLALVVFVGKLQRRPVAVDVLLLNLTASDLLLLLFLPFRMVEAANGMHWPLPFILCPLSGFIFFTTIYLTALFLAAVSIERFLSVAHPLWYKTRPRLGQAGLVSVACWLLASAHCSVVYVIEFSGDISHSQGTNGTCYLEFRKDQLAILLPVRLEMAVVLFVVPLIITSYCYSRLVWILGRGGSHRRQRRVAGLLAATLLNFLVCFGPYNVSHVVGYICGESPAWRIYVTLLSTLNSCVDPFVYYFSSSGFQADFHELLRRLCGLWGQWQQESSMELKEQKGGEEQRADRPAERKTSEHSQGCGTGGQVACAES

Row | SMILES | EC50 [1] [nM] | Efficacy [2] [%] | fold change (FC) (Homo sapiens) | Activity [3] | Activity [4] | Activity [5] | Activity [6] | EC50 [7] [nM] | EC50 [8] [nM] | EC50 [9] [nM] | Activity [10] [%]
1 | Cc1ccc(-c2cccc(CNc3ccc(CCC(=O)O)cc3)c2)cc1 | 126 | 92 | > 100 | inactive | 31% | inactive | inactive | – | – | – | –
2 | O=C(O)CCc1ccc(OCc2ccc(Br)cc2)cc1 | 550 | 98 | > 100 | inactive | – | inactive | inactive | – | – | – | –
3 | O=C(O)CCc1ccc(NCc2cccc(C(F)(F)F)c2)cc1 | 186 | 102 | > 100 | inactive | – | inactive | inactive | – | – | – | –
4 | O=C(O)CCc1ccc(OCc2ccc(Oc3ccccc3)cc2)cc1 | 204 | 98 | > 100 | inactive | 23% | inactive | inactive | – | – | – | –
5 | O=C(O)CCc1ccc(OCc2ccccc2)c(I)c1 | 12600 | 81 | > 100 | inactive | 42% | inactive | inactive | – | – | – | –
6 | Cc1ccccc1-c1cccc(COc2ccc(CCC(=O)O)cc2)c1 | 50.1 | 112 | > 100 | inactive | 37% | inactive | inactive | 81.3 | 562 | 263 | –
7 | O=C(O)CCc1ccc(NCc2ccc(Oc3ccccc3)cc2)cc1 | 182 | 100 | > 100 | inactive | 34% | inactive | inactive | – | – | – | –
8 | O=C(O)CCc1ccc(CCc2ccccc2)cc1 | 3630 | 116 | > 100 | inactive | – | inactive | inactive | – | – | – | –
9 | O=C(O)CCc1ccc(NCc2cccc(Br)c2)cc1 | 174 | 110 | > 100 | inactive | 27% | inactive | inactive | – | – | – | –
10 | N#Cc1cccc(COc2ccc(CCC(=O)O)cc2)c1 | 525 | 102 | > 100 | inactive | – | inactive | inactive | – | – | – | –
11 | COc1ccccc1-c1cccc(CNc2ccc(CCC(=O)O)cc2)c1 | 69.2 | 109 | > 100 | inactive | 51% | inactive | inactive | – | – | – | –
12 | O=C(O)CCc1ccc2oc(-c3ccccc3)cc2c1 | 2450 | 92 | > 100 | inactive | inactive | inactive | inactive | – | – | – | –
13 | O=C(O)CCc1ccc(COc2ccccc2)cc1 | 6310 | 88 | > 100 | inactive | inactive | inactive | inactive | – | – | – | –
14 | O=C(O)CCc1ccc(OCc2cccc(Br)c2)cc1 | 89.1 | 99 | > 100 | inactive | 19% | inactive | inactive | – | – | – | –
15 | CC(Oc1ccc(CCC(=O)O)cc1)c1ccccc1 (stereo unspecified) | 3310 | 106 | > 100 | inactive | – | inactive | inactive | – | – | – | –
16 | O=C(O)CCc1ccc(NCc2cccc(-c3ccccc3)c2)cc1 | 53.7 | 101 | > 100 | inactive | 33% | inactive | inactive | – | – | – | –

Row | SMILES | EC50 [1] [nM] | Efficacy [2] [%] | fold change (FC) (Homo sapiens) | Activity [3] | Activity [4] | Activity [5] | Activity [6] | EC50 [7] [nM] | EC50 [8] [nM] | EC50 [9] [nM] | Activity [10] [%]
17 | Cc1ccc(-c2cccc(COc3ccc(CCC(=O)O)cc3)c2)cc1 | 490 | 86 | > 100 | inactive | 15% | inactive | inactive | – | – | – | –
18 | O=C(O)CCc1ccc(CNc2ccccc2)cc1 | 21400 | 101 | > 100 | inactive | inactive | inactive | inactive | – | – | – | –
19 | O=C(O)CCc1ccc(C#Cc2ccccc2)cc1 | 200 | 108 | > 100 | inactive | – | inactive | inactive | – | – | – | –
20 | O=C(O)CCc1ccc(NCc2cccc(Oc3ccccc3)c2)cc1 [GW9508] | 28.8 | 103 | – | – | 54% | – | – | – | – | 87.1 | –
21 | COc1ccccc1-c1cccc(COc2ccc(CCC(=O)O)cc2)c1 | 120 | 105 | > 100 | inactive | 37% | inactive | inactive | – | – | – | –
22 | O=C(O)CCc1ccc(OCc2ccccc2)cc1 [BENZYLOXYPHENYLPROPANOIC ACID] | 457 | – | – | inactive | 7% | inactive | inactive | – | – | 832 | 123
23 | O=C(O)CCc1ccc(OCc2cccc(Oc3ccccc3)c2)cc1 | 57.5 | 98 | > 100 | inactive | 51% | inactive | inactive | – | – | – | –
24 | O=C(O)CCc1ccc(NCc2ccccc2)cc1 | 759 | 89 | > 100 | inactive | 7% | inactive | inactive | – | – | – | –
25 | O=C(O)CCc1ccc(NCc2ccc(-c3ccccc3)cc2)cc1 | 417 | 92 | > 100 | inactive | 23% | inactive | inactive | – | – | – | –
26 | O=C(O)CCc1ccc(OCc2cccc(C(F)(F)F)c2)cc1 | 83.2 | 103 | > 100 | inactive | – | inactive | inactive | – | – | – | –
27 | O=C(O)CCc1ccc(OCc2ccccc2-c2ccccc2)cc1 | – | – | > 100 | inactive | – | inactive | inactive | – | – | – | –
28 | O=C(O)CCc1ccc(OCc2ccccc2Br)cc1 | 447 | 99 | > 100 | inactive | – | inactive | inactive | – | – | – | –
29 | Cc1cc(Oc2ncc(C(F)(F)F)cc2Cl)ccc1CC1SC(=O)NC1=O (stereo unspecified) | 178 | 103 | – | – | – | – | – | – | – | – | –
30 | O=C(O)CCc1ccc(OCc2ccc(-c3ccccc3)cc2)cc1 | 912 | 97 | > 100 | inactive | inactive | inactive | inactive | – | – | – | –
31 | O=C(O)CCc1ccc(OCc2cccc(-c3ccccc3)c2)cc1 | 135 | 105 | > 100 | inactive | 25% | inactive | inactive | – | – | – | –
